pEC50, pIC50: −log10 of the molar value.

The first assay relates to Trypanosoma cruzi. Briefly: Ratio of Benzidazole IC50 to compound IC50 for bloodstream trypomastigote form of Trypanosoma cruzi Y. The format is functional.
Conditions: not given
On to `Cc1ccc(C2CCC3=C(O2)c2ccccc2C(=O)C3=O)cc1` (centres undefined), for which the “Ratio IC50” value is on record as 2.

With `O=C1C(=O)c2ccccc2C2=C1C[C@@H]1CC=C[C@@H]1O2`, the “Ratio IC50” value is given as 2.

As for `O=C1C(=O)c2ccccc2C2=C1CCC(c1ccccc1)O2` (centres undefined), the “Ratio IC50” value came out at 2.

Another assay deals with Trypanosoma cruzi. Briefly: Antitrypanosomal activity against bloodstream trypomastigote form of Trypanosoma cruzi Y isolated from albino mouse blood after 24 hrs. The assay is classed as functional, organism-based.
Conditions: not given
The method in brief:
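Y-strain bloodstream trypomastigotes taken from infected albino mice at peak parasitaemia, isolated by differential centrifugation, and resuspended at 10^7 cells/mL in DMEM with 10% mouse blood. Compounds were added from DMSO stocks, with final DMSO never above 0.1%.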
One may read the pIC50 as the IC50 on a negative log10 scale, so that one unit is a factor of ten. Lower therefore signals a large IC50. `CC1(c2ccccc2)CCC2=C(O1)c1ccccc1C(=O)C2=O` (centres undefined): the pIC50 was 3.91.

Molecule `O=C1C(=O)c2ccccc2C2=C1CCC(c1ccc(Cl)cc1)O2` (centres undefined) gave a pIC50 of 4.69.

`Cc1ccc(C2CCC3=C(O2)c2ccccc2C(=O)C3=O)cc1` (centres undefined) had a pIC50 of 4.29.

Take `COc1ccc(C2CCC3=C(O2)c2ccccc2C(=O)C3=O)cc1` (centres undefined): the pIC50 is 3.92.

With `O=C1C(=O)c2ccccc2C2=C1CCC(c1ccc(F)cc1)O2` (centres undefined), the pIC50 is 4.01.

Turning to `CCOc1ccc(C2CCC3=C(O2)c2ccccc2C(=O)C3=O)cc1` (centres undefined), the pIC50 is 3.88.

Molecule `Cc1ccc(C2CCC3=C(O2)c2ccccc2C(=O)C3=O)c(C)c1` (centres undefined) had a pIC50 of 3.16.

Turning to `Cc1ccc(C2CC(c3ccc([N+](=O)[O-])cc3)C3=C(O2)c2ccccc2C(=O)C3=O)cc1` (centres undefined), the pIC50 is < 2.40.

For `Cc1ccc(C2CC(c3ccccc3)C3=C(O2)c2ccccc2C(=O)C3=O)cc1` (centres undefined), the pIC50 was 3.07.

For the molecule `Cc1ccc(C2CC(c3cccs3)C3=C(O2)c2ccccc2C(=O)C3=O)cc1` (centres undefined), the pIC50 was 2.73.

`O=C1C(=O)c2ccccc2C2=C1C[C@@H]1CC=C[C@@H]1O2` had a pIC50 of 4.20.

`O=C1C(=O)c2ccccc2C2=C1C[C@@H]1CCC=C[C@@H]1O2`: the pIC50 was 3.79.

The molecule `O=C1C(=O)c2ccccc2C2=C1C[C@@H]1CCCO[C@@H]1O2` gave a pIC50 of 4.45.

For `CCOC1CC[C@H]2CC3=C(O[C@H]2O1)c1ccccc1C(=O)C3=O` (some centres undefined), the pIC50 was 3.48.

Regarding `COC1CC[C@H]2CC3=C(O[C@H]2O1)c1ccccc1C(=O)C3=O` (some centres undefined), the pIC50 is 3.06.

Turning to `CC1(C)CCc2c(c3ccccc3c3nc(-c4ccc5c(c4)OCO5)oc23)O1`, the pIC50 was 4.60.

As for `CC1(C)CCc2c(c3ccccc3c3nc(-c4c[nH]c5ccccc45)[nH]c23)O1`, the pIC50 was 4.70.

In the case of `CC1(C)CCC2=C(O1)c1ccccc1C1(CO1)C2=O` (centres undefined), the pIC50 was 5.89.

In turn, `CC1(C)OC2=C(C(=O)C(=O)c3ccccc32)C1Nc1ccccc1` (centres undefined) showed a pIC50 of 4.06.

Take `O=C1C(=O)c2ccccc2C2=C1CCC(c1ccccc1)O2` (centres undefined): the pIC50 was 4.25.

The assay is the same for the next values; noted with them: read-out: ED50 (the source's name).
As for `CC1(C)CCc2c(c3ccccc3c3nc4cc(Nc5ccccc5)/c(=N/c5ccccc5)cc-4n(-c4ccccc4)c23)O1`, the pEC50 was 4.21.

The values above are taken from ChEMBL document CHEMBL1795240, “Synthesis and anti-Trypanosoma cruzi activity of β-lapachone analogues” (Eur J Med Chem, 2011).
